ChEMBL document CHEMBL3877306, “Triazole Ureas Act as Diacylglycerol Lipase Inhibitors and Prevent Fasting-Induced Refeeding” (J Med Chem, 2017)
pIC50: −log10 of the molar value.

How the values were obtained:
[1] = target: T1, Diacylglycerol lipase-alpha (Homo sapiens, UniProt Q9Y4D2); test: Inhibition of full length recombinant human DAGLalpha expressed in HEK293T cell membranes using PNP butyrate as substrate by colorimetric assay; design: species or system HEK-293T
T1 sequence (Q9Y4D2 whole entry): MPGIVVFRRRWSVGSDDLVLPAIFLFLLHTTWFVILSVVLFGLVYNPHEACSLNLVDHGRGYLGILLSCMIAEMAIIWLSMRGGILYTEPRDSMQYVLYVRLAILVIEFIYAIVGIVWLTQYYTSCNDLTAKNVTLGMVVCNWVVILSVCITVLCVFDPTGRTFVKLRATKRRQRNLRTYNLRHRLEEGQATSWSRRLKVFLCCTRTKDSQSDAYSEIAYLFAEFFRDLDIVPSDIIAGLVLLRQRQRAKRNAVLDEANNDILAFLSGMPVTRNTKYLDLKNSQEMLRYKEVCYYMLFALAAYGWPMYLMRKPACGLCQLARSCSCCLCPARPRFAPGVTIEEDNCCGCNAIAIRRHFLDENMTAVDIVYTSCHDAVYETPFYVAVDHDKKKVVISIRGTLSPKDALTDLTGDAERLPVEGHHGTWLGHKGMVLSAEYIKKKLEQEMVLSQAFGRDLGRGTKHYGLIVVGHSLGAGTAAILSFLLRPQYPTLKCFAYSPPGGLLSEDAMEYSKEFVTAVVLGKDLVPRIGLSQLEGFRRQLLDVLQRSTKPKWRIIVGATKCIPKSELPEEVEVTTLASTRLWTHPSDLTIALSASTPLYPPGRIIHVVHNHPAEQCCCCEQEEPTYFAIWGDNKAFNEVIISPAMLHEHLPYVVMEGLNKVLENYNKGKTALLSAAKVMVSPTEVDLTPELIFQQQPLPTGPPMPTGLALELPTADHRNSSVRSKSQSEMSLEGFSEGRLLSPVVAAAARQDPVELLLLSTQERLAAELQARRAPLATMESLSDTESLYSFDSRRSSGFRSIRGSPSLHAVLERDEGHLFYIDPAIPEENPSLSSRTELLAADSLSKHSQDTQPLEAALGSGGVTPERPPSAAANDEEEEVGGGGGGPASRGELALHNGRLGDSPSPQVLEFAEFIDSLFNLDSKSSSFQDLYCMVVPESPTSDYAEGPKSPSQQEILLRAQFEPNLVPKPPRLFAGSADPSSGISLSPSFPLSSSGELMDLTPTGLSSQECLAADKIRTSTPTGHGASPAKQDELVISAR
How it was run: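 Membranes from HEK293T cells transiently transfected with human DAGLα (PEI transfection, harvested at 72 h), used at 0.05 µg/µL final protein in 50 mM HEPES pH 7.2. Activity was read colorimetrically from para-nitrophenylbutyrate hydrolysis. n = 4, mean ± SEM.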

[2] = target: T2, Monoacylglycerol lipase ABHD6 (Homo sapiens, UniProt Q9BV23); test: Inhibition of human ABHD6 using 2-AG as natural substrate by fluorescence based assay
T2 sequence (Q9BV23 whole entry): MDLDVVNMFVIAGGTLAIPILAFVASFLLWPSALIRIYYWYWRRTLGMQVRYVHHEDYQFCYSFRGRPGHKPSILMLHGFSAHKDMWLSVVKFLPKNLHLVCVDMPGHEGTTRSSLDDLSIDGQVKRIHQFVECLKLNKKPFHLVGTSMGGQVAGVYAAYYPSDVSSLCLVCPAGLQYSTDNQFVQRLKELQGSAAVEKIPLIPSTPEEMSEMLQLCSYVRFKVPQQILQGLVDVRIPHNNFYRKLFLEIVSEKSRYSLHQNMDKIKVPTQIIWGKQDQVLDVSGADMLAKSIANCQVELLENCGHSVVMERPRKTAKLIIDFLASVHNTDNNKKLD
How it was run: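 Coupled fluorescence assay: 2-AG hydrolysis detected via glycerol kinase, glycerol-3-phosphate oxidase and HRP (0.2 U/mL each), 0.125 mM ATP and 10 µM Amplifu Red. Conditions: 25 µM 2-AG, 0.5% acetonitrile, 5% DMSO, ABHD6 membrane protein 40 µg/mL final. n = 4.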

[3] = target: T3, Diacylglycerol lipase-alpha (Mus musculus) (UniProt Q6WQJ1); test: (§1) Inhibition of MB064 probe binding to DAGLalpha in mouse brain membrane proteome preincubated for 30 mins followed by MB064 probe addition measured after 20 mins by gel-based competitive activity based protein profiling assay; format: cell membranes
T3 sequence (whole entry): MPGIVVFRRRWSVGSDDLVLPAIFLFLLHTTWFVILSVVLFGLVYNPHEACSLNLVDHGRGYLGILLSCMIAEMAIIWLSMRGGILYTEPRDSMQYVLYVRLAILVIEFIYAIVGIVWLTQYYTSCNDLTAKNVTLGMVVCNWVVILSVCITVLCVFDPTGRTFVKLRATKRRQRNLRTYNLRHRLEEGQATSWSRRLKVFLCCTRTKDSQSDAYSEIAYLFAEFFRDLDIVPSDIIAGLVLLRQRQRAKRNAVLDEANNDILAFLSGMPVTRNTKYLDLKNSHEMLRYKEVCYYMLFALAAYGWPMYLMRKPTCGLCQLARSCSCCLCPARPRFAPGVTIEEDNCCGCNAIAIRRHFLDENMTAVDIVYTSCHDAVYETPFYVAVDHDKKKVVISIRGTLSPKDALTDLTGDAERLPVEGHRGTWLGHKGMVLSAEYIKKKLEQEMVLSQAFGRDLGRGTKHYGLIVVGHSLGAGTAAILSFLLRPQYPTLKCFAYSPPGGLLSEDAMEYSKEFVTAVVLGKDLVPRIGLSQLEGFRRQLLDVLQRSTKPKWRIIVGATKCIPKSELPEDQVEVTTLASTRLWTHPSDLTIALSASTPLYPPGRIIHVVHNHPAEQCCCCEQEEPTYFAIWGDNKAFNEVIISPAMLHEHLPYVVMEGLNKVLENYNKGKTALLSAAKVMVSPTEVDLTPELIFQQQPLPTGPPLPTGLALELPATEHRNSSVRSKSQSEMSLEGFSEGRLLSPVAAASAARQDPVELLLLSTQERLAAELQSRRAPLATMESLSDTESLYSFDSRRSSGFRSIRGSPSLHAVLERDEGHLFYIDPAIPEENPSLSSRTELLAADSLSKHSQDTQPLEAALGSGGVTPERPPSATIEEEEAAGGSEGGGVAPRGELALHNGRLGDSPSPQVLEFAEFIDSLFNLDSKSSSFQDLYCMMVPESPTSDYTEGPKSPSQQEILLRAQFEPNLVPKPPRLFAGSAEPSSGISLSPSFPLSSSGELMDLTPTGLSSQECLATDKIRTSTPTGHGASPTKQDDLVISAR
How it was run: (§2)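 Mouse brain membrane proteome (2 mg/mL) preincubated with inhibitor or DMSO vehicle for 30 min at r.t., then labelled with MB064 at 250 nM final for 20 min at r.t. and quenched in Laemmli buffer. Fluorescent bands were quantified against vehicle set to 100%, and IC50 was taken from a variable-slope log(inhibitor) vs normalized response fit. n = 3.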

[4] = target: T4, Diacylglycerol lipase-alpha (Mus musculus, UniProt Q6WQJ1); test: as §1; format: cell membranes; how it was run: as §2
T4 sequence (Q6WQJ1 whole entry): T3 sequence (whole entry)

[5] = target: T5, Monoacylglycerol lipase ABHD6 (Mus musculus, UniProt Q8R2Y0); test: Inhibition of MB064 probe binding to ABHD6 in mouse brain membrane proteome preincubated for 30 mins followed by MB064 probe addition measured after 20 mins by gel-based competitive activity based protein profiling assay; format: cell membranes; how it was run: as §2
T5 sequence (Q8R2Y0 whole entry): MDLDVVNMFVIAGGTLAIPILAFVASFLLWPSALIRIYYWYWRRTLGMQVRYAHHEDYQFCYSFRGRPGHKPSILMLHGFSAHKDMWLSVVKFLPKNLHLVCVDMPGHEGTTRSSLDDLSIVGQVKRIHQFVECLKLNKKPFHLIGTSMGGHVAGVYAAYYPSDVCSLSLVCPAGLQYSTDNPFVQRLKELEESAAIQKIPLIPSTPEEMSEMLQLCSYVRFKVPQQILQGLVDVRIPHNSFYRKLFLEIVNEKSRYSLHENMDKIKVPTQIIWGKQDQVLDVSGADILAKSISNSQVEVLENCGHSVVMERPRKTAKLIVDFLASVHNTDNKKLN

[6] = species on record: Mus musculus; test: Selectivity ratio of IC50 for ABHD6 in mouse brain membrane proteome to IC50 for DAGLalpha in mouse brain membrane proteome; format: cell membranes
How it was run: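 Ratio of DAGLα and ABHD6 […] values, both from competitive gel ABPP in mouse brain membrane proteome. Inhibitor was preincubated 30 min at r.t., then MB064 (250 nM final) was added for 20 min. Band intensities were normalized to vehicle and fitted with a variable-slope curve. n = 3.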

Compound	pIC50 [1]	pIC50 [2]	inhibition [3]	pIC50 [4]	pIC50 [5]	Ratio IC50 [6]
O=C(N1CCCCC1COc1ccc(F)cc1)n1ncc(C(O)(c2ccc(F)cc2)c2ccc(F)cc2)n1 (stereo not given)	8.30	6.70				
O=C(N1C[C@@H](OCC2CC2)CC[C@@H]1Cc1ccccc1)n1ncc(C(O)(c2ccc(F)cc2)c2ccc(F)cc2)n1	7.70	5.60	Dose-dependent effect	7.10	< 5.00	145
CO[C@@H]1CC[C@H](Cc2ccccc2)N(C(=O)n2ncc(C(O)(c3ccc(F)cc3)c3ccc(F)cc3)n2)C1	9.10	7.30	Dose-dependent effect	8.70	7.30	25
COc1ccc(CC2CCCCN2C(=O)n2ncc(C(O)(c3ccc(F)cc3)c3ccc(F)cc3)n2)cc1 (stereo not given)	8.30	6.60				
O=C(N1C[C@H](OCC2CC2)CC[C@@H]1Cc1ccccc1)n1ncc(C(O)(c2ccc(F)cc2)c2ccc(F)cc2)n1	9.20	7.40	Dose-dependent effect	8.70	6.50	160
O=C(N1CCCCC1Cc1ccccc1)n1ncc(C(O)(C2CCCCC2)C2CCCCC2)n1 (stereo not given)	7.00	5.10				
O=C(N1CCCCC1Cc1ccccc1)n1ncc(C2(O)CCCCC2)n1 (stereo not given)	5.80	5.50				
O=C(N1C[C@@H](O)C=C[C@@H]1Cc1ccccc1)n1ncc(C(O)(c2ccc(F)cc2)c2ccc(F)cc2)n1	7.70	6.60				
CO[C@H]1CC[C@H](Cc2ccccc2)N(C(=O)n2ncc(C(O)(c3ccc(F)cc3)c3ccc(F)cc3)n2)C1	8.10	6.90	Dose-dependent effect	7.10	6.40	5
CCC1CCCCN1C(=O)n1ncc(-c2ccc(-c3ccccc3)cc2)n1 (stereo not given)	5.40					
O=C(N1C[C@H](O)C=C[C@@H]1Cc1ccccc1)n1ncc(C(O)(c2ccc(F)cc2)c2ccc(F)cc2)n1	7.90	7.40				

Further lines, results first:

pIC50 [1]	pIC50 [2]	inhibition [3]	pIC50 [4]	pIC50 [5]	Ratio IC50 [6]	Compound
7.90	< 5.00					COC(c1ccc(F)cc1)(c1ccc(F)cc1)c1cnn(C(=O)N2CCCCC2Cc2ccccc2)n1 (stereo not given)
5.30	< 5.00					CC(C)(O)c1cnn(C(=O)N2CCCCC2Cc2ccccc2)n1 (stereo not given)
8.50	6.80					COc1cccc(CC2CCCCN2C(=O)n2ncc(C(O)(c3ccc(F)cc3)c3ccc(F)cc3)n2)c1 (stereo not given)
5.20	6.70					O=C(N1C[C@@H](O)CC[C@@H]1Cc1ccccc1)n1ncc(C(O)(c2ccc(F)cc2)c2ccc(F)cc2)n1
9.00	7.60					O=C(N1CCCCC1Cc1ccccc1)n1ncc(C(O)(c2ccc(F)cc2)c2ccc(F)cc2)n1 (stereo not given)
8.20	6.60					O=C(N1CCCCC1COc1ccc(F)cc1)n1ncc(C(O)(c2ccccc2)c2ccccc2)n1 (stereo not given)
8.30	6.70					O=C(N1CCCCC1COc1ccccc1)n1ncc(C(O)(c2ccc(F)cc2)c2ccc(F)cc2)n1 (stereo not given)
7.70	6.80					O=C(N1C[C@H](O)CC[C@@H]1Cc1ccccc1)n1ncc(C(O)(c2ccc(F)cc2)c2ccc(F)cc2)n1
8.10	6.80					O=C(N1CCCCC1COc1ccccc1)n1ncc(C(O)(c2ccccc2)c2ccccc2)n1 (stereo not given)
6.80	5.50					O=C(N1CCCCC1Cc1ccccc1)n1ncc(C(O)(c2ccccn2)c2ccccn2)n1 (stereo not given)
6.40	5.50					CC(O)(c1ccccc1)c1cnn(C(=O)N2CCCCC2Cc2ccccc2)n1 (stereo not given)
9.10						O=C(N1CCCC[C@@H]1Cc1ccccc1)n1ncc(C(O)(c2ccc(F)cc2)c2ccc(F)cc2)n1
